Eleven compounds from ChEMBL document CHEMBL4732237, “Discovery of 4-alkoxy-2-aryl-6,7-dimethoxyquinolines as a new class of topoisomerase I inhibitors endowed with potent in vitro anticancer activity” (2021) can be followed below.

Common to all, as to type: functional
Conditions in all cases: read-out: GI

For one assay, the system named is OVCAR-4. Nature of the assay: Growth inhibition of human OVCAR-4 cells at 10 uM incubated for 48 hrs by sulforhodamine B assay relative to control. The essentials:
(§1)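 NCI one-dose screen. Cells grown in RPMI 1640 with 5% FBS and 2 mM L-glutamine, plated and incubated 24 h at 37 °C, 5% CO2. DMSO-dissolved drug added, then 48 h further incubation. Adherent cells fixed with cold TCA, suspension cells fixed after settling. Stained with 0.4% SRB, absorbance read at 515 nm. Reported as percent growth relative to no-drug control and time-zero cell number.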
On the technique in general: The SRB assay estimates cell density from bound dye.

The next assay concerns Malme-3M. Nature of the assay: Growth inhibition of human Malme-3M cells at 10 uM incubated for 48 hrs by sulforhodamine B assay relative to control. An outline of the steps:
as §1

The test system of a further assay is NCI/ADR-RES. In words: Growth inhibition of human NCI/ADR-RES cells at 10 uM incubated for 48 hrs by sulforhodamine B assay relative to control. An outline of the steps: as §1
Another assay concerns BT-549. Nature of the assay: Growth inhibition of human BT-549 cells at 10 uM incubated for 48 hrs by sulforhodamine B assay relative to control. An outline of the steps:
(§2)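 NCI-60 single-dose screen. Cells were grown in RPMI 1640 with 5% FBS and 2 mM L-glutamine and plated 24 h before drug addition. Compound was added at one concentration in DMSO-derived medium and incubated for 48 h at 37 °C in 5% CO2. Read-out was SRB protein stain at 515 nm. Result is percent growth versus the no-drug control and the time-zero cell count; values below 0 indicate lethality.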

Another assay has as its system RXF 393. In words: Growth inhibition of human RXF 393 cells at 10 uM incubated for 48 hrs by sulforhodamine B assay relative to control. An outline of the steps: as §1
A further assay deals with SNB-19. Nature of the assay: Growth inhibition of human SNB-19 cells at 10 uM incubated for 48 hrs by sulforhodamine B assay relative to control. An outline of the steps:
as §1

The test system of a further assay is SR. Nature of the assay: Growth inhibition of human SR cells at 10 uM incubated for 48 hrs by sulforhodamine B assay relative to control. The essentials:
as §1

A further assay relates to K562. In words: Growth inhibition of human K562 cells at 10 uM incubated for 48 hrs by sulforhodamine B assay relative to control. The essentials:
as §2

For the next assay, the system named is UO-31. In words: Growth inhibition of human UO-31 cells at 10 uM incubated for 48 hrs by sulforhodamine B assay relative to control. The essentials:
(§3)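 NCI one-dose screen across a 59-line panel. Cells were grown in RPMI 1640 with 5% FBS and 2 mM L-glutamine, plated and pre-incubated 24 h, then exposed to drug for 48 h at 37 °C, 5% CO2. Adherent cells were fixed with cold TCA (10% final), stained with 0.4% SRB in 1% acetic acid and read at 515 nm. Result is percent growth relative to no-drug control and time-zero cell count.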

A further assay deals with TK-10. In words: Growth inhibition of human TK-10 cells at 10 uM incubated for 48 hrs by sulforhodamine B assay relative to control. The essentials:
as §3

The next assay concerns NCI-H460. Nature of the assay: Growth inhibition of human NCI-H460 cells at 10 uM incubated for 48 hrs by sulforhodamine B assay relative to control. An outline of the steps: as §1
Another assay relates to IGROV-1. In words: Growth inhibition of human IGROV-1 cells at 10 uM incubated for 48 hrs by sulforhodamine B assay relative to control. The essentials:
as §2

Another assay deals with U-251. Nature of the assay: Growth inhibition of human U-251 cells at 10 uM incubated for 48 hrs by sulforhodamine B assay relative to control. The essentials: as §3

Turning to `COc1cc2nc(-c3ccc(C(F)(F)F)cc3)cc(OCCN3CCC(O)CC3)c2cc1OC`, the inhibition of growth at 10 µM in the assay with OVCAR-4, in the assay with Malme-3M, with NCI/ADR-RES, with BT-549, in the assay with RXF 393 and in the assay on SNB-19 was 13% in each case. For the same compound, the inhibition of growth at 10 µM with SR, with K562, with UO-31, in the assay on TK-10, in the assay with NCI-H460 and with IGROV-1 was 13% each time. For the same compound, in the assay on U-251, the inhibition of growth at 10 µM amounted to 13%.

Consider `COc1cc2nc(-c3ccsc3)cc(OCCCN3CCC(O)CC3)c2cc1OC`, for which the inhibition of growth at 10 µM with OVCAR-4, in the assay on Malme-3M, in the assay with NCI/ADR-RES, with BT-549, with RXF 393 and in the assay with SNB-19 was 32% in each case. Further, the inhibition of growth at 10 µM in the assay on SR, in the assay on K562, in the assay on UO-31, in the assay on TK-10, in the assay with NCI-H460 and with IGROV-1 was 32% each time. Besides, in the assay with U-251, the inhibition of growth at 10 µM worked out at 32%.

In the case of `COc1cc2nc(-c3ccc(C(F)(F)F)cc3)cc(OCCN3CCOCC3)c2cc1OC`, the inhibition of growth at 10 µM in the assay on OVCAR-4, in the assay on Malme-3M, in the assay on NCI/ADR-RES, with BT-549, with RXF 393 and in the assay with SNB-19 was 13% in each case. Besides, the inhibition of growth at 10 µM in the assay on SR, in the assay with K562, with UO-31, in the assay with TK-10, in the assay on NCI-H460 and with IGROV-1 was 13% each time. The inhibition of growth at 10 µM in the assay with U-251 was 13%.

As to `COc1cc2nc(-c3ccc(Cl)cc3)cc(OCCN3CCCCC3)c2cc1OC`, the inhibition of growth at 10 µM in the assay with OVCAR-4, in the assay on Malme-3M, in the assay on NCI/ADR-RES, in the assay with BT-549, in the assay on RXF 393 and in the assay on SNB-19 was 3% in each case. Also, the inhibition of growth at 10 µM in the assay on SR, with K562, with UO-31, in the assay on TK-10, in the assay with NCI-H460 and in the assay on IGROV-1 was 3% in each case. Moreover, the inhibition of growth at 10 µM in the assay on U-251 came out at 3%.

`COc1cc2nc(-c3ccc(Cl)cc3)cc(OCCN3CCOCC3)c2cc1OC`: the inhibition of growth at 10 µM with OVCAR-4, in the assay with Malme-3M, with NCI/ADR-RES, in the assay with BT-549, in the assay with RXF 393 and in the assay on SNB-19 was 3% throughout. Also, the inhibition of growth at 10 µM in the assay on SR, with K562, in the assay with UO-31, in the assay with TK-10, with NCI-H460 and with IGROV-1 was 3% in each case. For the same compound, in the assay on U-251, the inhibition of growth at 10 µM stood at 3%.

Turning to `COc1cc2nc(-c3ccc(Cl)cc3)cc(OCCN3CCC(O)CC3)c2cc1OC`, the inhibition of growth at 10 µM in the assay on OVCAR-4, in the assay on Malme-3M, in the assay with NCI/ADR-RES, in the assay on BT-549, in the assay with RXF 393 and in the assay with SNB-19 was 3% throughout. The inhibition of growth at 10 µM with SR, in the assay with K562, in the assay on UO-31, in the assay with TK-10, in the assay with NCI-H460 and with IGROV-1 was 3% throughout. Also, the inhibition of growth at 10 µM in the assay on U-251 worked out at 3%.

`COc1cc2nc(-c3cccs3)cc(OCCCN3CCC(O)CC3)c2cc1OC`: the inhibition of growth at 10 µM with OVCAR-4, in the assay on Malme-3M, in the assay with NCI/ADR-RES, in the assay on BT-549, with RXF 393 and with SNB-19 was 20% in each case. Further, the inhibition of growth at 10 µM in the assay with SR, in the assay on K562, in the assay on UO-31, in the assay with TK-10, in the assay with NCI-H460 and in the assay on IGROV-1 was 20% each time. Moreover, the inhibition of growth at 10 µM in the assay with U-251 amounted to 20%.

`COc1cc2nc(-c3ccco3)cc(OCCCN3CCC(O)CC3)c2cc1OC`: the inhibition of growth at 10 µM in the assay with OVCAR-4, in the assay with Malme-3M, in the assay with NCI/ADR-RES, in the assay on BT-549, in the assay on RXF 393 and with SNB-19 was 46% throughout. Moreover, the inhibition of growth at 10 µM in the assay with SR, in the assay on K562, in the assay on UO-31, in the assay with TK-10, in the assay on NCI-H460 and in the assay with IGROV-1 was 46% each time. Further, the inhibition of growth at 10 µM with U-251 came to 46%.

Regarding `COc1cc2nc(-c3ccc(Cl)cc3)cc(OCCN3CCCC3)c2cc1OC`, the inhibition of growth at 10 µM in the assay on OVCAR-4, with Malme-3M, with NCI/ADR-RES, in the assay on BT-549, with RXF 393 and in the assay with SNB-19 was 3% throughout. In addition, the inhibition of growth at 10 µM in the assay with SR, in the assay with K562, in the assay with UO-31, in the assay with TK-10, with NCI-H460 and in the assay on IGROV-1 was 3% throughout. In addition, the inhibition of growth at 10 µM with U-251 stood at 3%.

For `COc1cc2nc(-c3ccc(C(F)(F)F)cc3)cc(OCCN3CCCCC3)c2cc1OC`, the inhibition of growth at 10 µM in the assay on OVCAR-4, in the assay with Malme-3M, in the assay with NCI/ADR-RES, in the assay with BT-549, with RXF 393 and with SNB-19 was 13% in each case. In addition, the inhibition of growth at 10 µM with SR, in the assay with K562, in the assay on UO-31, in the assay on TK-10, with NCI-H460 and in the assay on IGROV-1 was 13% each time. Besides, in the assay with U-251, the inhibition of growth at 10 µM turned out to be 13%.

With `COc1cc2nc(-c3ccc(C(F)(F)F)cc3)cc(OCCN3CCCC3)c2cc1OC`, the inhibition of growth at 10 µM in the assay with OVCAR-4, in the assay with Malme-3M, in the assay on NCI/ADR-RES, in the assay on BT-549, with RXF 393 and in the assay on SNB-19 was 13% each time. In addition, the inhibition of growth at 10 µM in the assay on SR, in the assay on K562, in the assay on UO-31, with TK-10, in the assay with NCI-H460 and with IGROV-1 was 13% each time. In the assay with U-251, the inhibition of growth at 10 µM came to 13%.
